Calls of active or inactive are those of the source. No cut-off for these calls is given here.
Columns and labels:
[1] = system: Human immunodeficiency virus 1; assay: Antiviral activity against HIV1 NL4-3 infected in human MT4 cells assessed as reduction in virus-induced cytopathic effect after 5 days by MTT assay; assay type: functional, organism-based; conditions: Human immunodeficiency virus 1, NL4-3, MT4, 120 h
How it was run: (§1)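 MT4 cells were infected 1 h with 50–100 pg RNA virus, washed twice, and exposed in triplicate to half-log PI dilutions (DMSO 1% final) for 5 days at 37°C. Cell viability was read by MTT: 4 h, SDS/HCl lysis overnight, OD at 570/650 nm. Cytopathic-effect reduction was scaled between infected and uninfected controls. EC50 by nonlinear regression, mean of three experiments.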

[2] = system: Human immunodeficiency virus 2; assay: Antiviral activity against HIV2 CBL-23 infected in human PBMC assessed as inhibition of virus production after 5 days by Lenti-RT activity assay; assay type: functional, organism-based; conditions: Human immunodeficiency virus 2, CBL-23, 120 h
How it was run: (§2)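 PBMCs were stimulated with PHA (5 μg/ml) for 3 days, then kept in 20% FBS medium with IL-2 (50 U/ml). Cells were infected 1 h with 50–100 pg RNA virus, washed twice, and given half-log PI dilutions (DMSO 1% final) in triplicate. After 5 days at 37°C, supernatant RT was read versus infected control. EC50 by nonlinear regression, mean of three experiments.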

[3] = system: Human immunodeficiency virus 2; assay: Antiviral activity against wild type HIV2 ROD infected in human CEM cells assessed as inhibition of virus production after 7 days by Lenti-RT activity assay; assay type: functional, organism-based; conditions: Human immunodeficiency virus 2, ROD, CCRF-CEM, 168 h
[4] = system: Human immunodeficiency virus 2; assay: Ratio of EC50 for HIV2 ROD with protease V47A mutation to EC50 for wild type HIV2 ROD; assay type: functional
How it was run: (§3)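 Protease mutant clones of HIV-2ROD came from site-directed mutagenesis of pSL-3, with stocks made by 293T transfection. CEM174 cells were infected with 100 pg RT of virus for 2 h at 37°C, washed, and seeded at 2 × 10^5 cells/ml. PI was added as 1:4 serial dilutions, 1% DMSO final, and incubated 7 days. Supernatant RT was read, in triplicate. EC50 came from nonlinear regression, and fold-change is mutant EC50 divided by HIV-2ROD EC50.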

[5] = system: Human immunodeficiency virus 2; assay: Antiviral activity against HIV2 ROD with protease V47A mutation infected in human CEM cells assessed as inhibition of virus production after 7 days by Lenti-RT activity assay; assay type: functional, organism-based; conditions: Human immunodeficiency virus 2, ROD, CCRF-CEM, 168 h; how it was run: as §3
[6] = system: Human immunodeficiency virus 2; assay: Antiviral activity against HIV2 ROD with protease G17N/V47A mutation infected in human CEM cells assessed as inhibition of virus production after 7 days by Lenti-RT activity assay; assay type: functional, organism-based; conditions: Human immunodeficiency virus 2, ROD, CCRF-CEM, 168 h; how it was run: as §3
[7] = system: Human immunodeficiency virus 2; assay: Ratio of EC50 for HIV2 ROD with protease G17N/V47A mutation to EC50 for wild type HIV2 ROD; assay type: functional; how it was run: as §3
[8] = system: Human immunodeficiency virus 2; assay: Antiviral activity against HIV2 CDC310319 isolate infected in human PBMC assessed as inhibition of virus production after 5 days by Lenti-RT activity assay; assay type: functional, organism-based; conditions: Human immunodeficiency virus 2, 120 h; how it was run: as §2
PBMC [9] = assay: (§4) Ratio of EC50 for HIV2 CDC310319 infected in human PBMC to EC50 for HIV1 NL4-3 infected in human MT4 cells; assay type: functional
[10] = system: Human immunodeficiency virus 2; assay: Antiviral activity against HIV2 ROD with protease G17N mutation infected in human CEM cells assessed as inhibition of virus production after 7 days by Lenti-RT activity assay; assay type: functional, organism-based; conditions: Human immunodeficiency virus 2, ROD, CCRF-CEM, 168 h; how it was run: as §3
[11] = system: Human immunodeficiency virus 2; assay: Antiviral activity against HIV2 MS infected in human MT4 cells assessed as reduction in virus-induced cytopathic effect after 5 days by MTT assay; assay type: functional, organism-based; conditions: Human immunodeficiency virus 2, MT4, 120 h; how it was run: as §1
PBMC [12] = assay: (§5) Ratio of EC50 for HIV2 CBL-23 infected in human PBMC to EC50 for HIV1 NL4-3 infected in human MT4 cells; assay type: functional
[13] = system: Human immunodeficiency virus 2; assay: Ratio of EC50 for HIV2 ROD with protease G17N mutation to EC50 for wild type HIV2 ROD; assay type: functional; how it was run: as §3
MT4 = assay: (§6) Ratio of EC50 for HIV2 MS to EC50 for HIV1 NL4-3 infected in human MT4 cells; assay type: functional
[14] = as §4; assay type: functional
[15] = as §5; assay type: functional
[16] = as §6; assay type: functional
[17] = system: Human immunodeficiency virus 2; assay: Ratio of EC50 for HIV2 MS infected in human MT4 cells after 18 passages to EC50 for HIV2 MS infected in human MT4 cells; assay type: functional
[18] = system: Human immunodeficiency virus 1; assay: Antiviral activity against HIV1 NL4-3 infected in human PBMC cells assessed as inhibition of virus production after 5 days by Lenti-RT activity assay; assay type: functional, organism-based; how it was run: as §2
[19] = system: Human immunodeficiency virus 2; assay: Antiviral activity against HIV2 MS infected in human MT4 cells […] after 1 passage; assay type: functional, organism-based; conditions: Human immunodeficiency virus 2, MT4
[20] = system: Human immunodeficiency virus 2; assay: Antiviral activity against HIV2 MS infected in human PBMC cells assessed as inhibition of virus production after 5 days by Lenti-RT activity assay; assay type: functional, organism-based; conditions: Human immunodeficiency virus 2, PBMC, 120 h
How it was run: (§7)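 Infection used 50 to 100 pg RNA for 1 h, followed by two washes. MT4 cells or PHA-stimulated, IL-2-maintained PBMCs were then exposed to half-log PI dilutions in triplicate, with 1% DMSO final. Incubation was 5 days at 37°C. Day-5 supernatant RT was read by Lenti-RT assay. EC50 came from nonlinear regression, as the mean of three independent experiments.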

[21] = system: Human immunodeficiency virus 2; assay: Ratio of EC50 for HIV2 MS infected in human MT4 cells after 1 passage to EC50 for HIV2 MS infected in human MT4 cells; assay type: functional
[22] = system: Human immunodeficiency virus 1; assay: Antiviral activity against HIV1 NL4-3 infected in human MT4 cells assessed as inhibition of virus production after 5 days by Lenti-RT activity assay; assay type: functional, organism-based
How it was run: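 HIV-1 NL4-3 in MT4 cells (RPMI 1640, 10% FBS) was adsorbed 1 h at 50–100 pg RNA and washed twice. PI in DMSO (1% final) was added in half-log dilutions, in triplicate. After 5 days at 37°C, supernatant RT was measured and expressed relative to infected untreated control. EC50 came from nonlinear regression, as the mean of three independent experiments.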

[23] = system: Human immunodeficiency virus 2; assay: Antiviral activity against HIV2 MS infected in human MT4 cells assessed as inhibition of virus production after 5 days by Lenti-RT activity assay; assay type: functional, organism-based; conditions: Human immunodeficiency virus 2, MT4, 120 h; how it was run: as §7
[24] = system: Human immunodeficiency virus 2; assay: Antiviral activity against HIV2 MS infected in human MT4 cells […] after 18 passages; assay type: functional, organism-based; conditions: Human immunodeficiency virus 2, MT4
[25] = system: Human immunodeficiency virus 1; assay: Antiviral activity against HIV1 in presence of 50% human serum; assay type: functional, organism-based

Row | Compound | EC50 [1] | EC50 [2] | EC50 [3] | Ratio EC50 [4] | EC50 [5] | EC50 [6] | Ratio EC50 [7] | EC50 [8] | EC50 [10] | EC50 [11] | Ratio EC50 [13] | Ratio EC50 [14] | Ratio EC50 [15] | Ratio EC50 [16] | also measured
1 | CC(C)CN(C[C@@H](O)[C@H](Cc1ccccc1)NC(=O)O[C@H]1CCOC1)S(=O)(=O)c1ccc(N)cc1 [AMPRENAVIR] | 72 nM | 939 nM | 855 nM | 0.7 | 630 nM | 404 nM | 0.5 | 674 nM | 583 nM | 900 nM | 0.7 |  |  |  | Ratio EC50 (PBMC [9]): 9.2; Ratio EC50 (PBMC [12]): 13; Ratio EC50 (MT4): 12.5
2 | COC(=O)N[C@H](C(=O)N[C@@H](Cc1ccccc1)[C@@H](O)CN(Cc1ccc(-c2ccccn2)cc1)NC(=O)[C@@H](NC(=O)OC)C(C)(C)C)C(C)(C)C [ATAZANAVIR] | 5 nM | 39 nM | 34 nM | 0.1 | 5 nM | 3 nM | 0.1 | 110 nM | 20 nM | 20 nM | 0.6 | 22 | 7.8 | 4 | 
3 | CC(C)CN(C[C@@H](O)[C@H](Cc1ccccc1)NC(=O)O[C@H]1CO[C@H]2OCC[C@H]21)S(=O)(=O)c1ccc(N)cc1 [DARUNAVIR] | 12 nM | 83 nM | 9 nM | 1.1 | 10 nM | 8 nM | 0.9 | 155 nM | 6 nM |  | 0.7 | 12.9 | 6.9 |  | 
4 | CC(C)(C)NC(=O)[C@@H]1CN(Cc2cccnc2)CCN1C[C@@H](O)C[C@@H](Cc1ccccc1)C(=O)N[C@H]1c2ccccc2C[C@H]1O.O [INDINAVIR] | 38 nM | 33 nM | 65 nM | 0.5 | 34 nM | 24 nM | 0.5 | 108 nM | 52 nM | 22 nM | 0.8 | 2.6 | 0.8 | 0.5 | 
5 | Cc1cccc(C)c1OCC(=O)N[C@@H](Cc1ccccc1)[C@@H](O)C[C@H](Cc1ccccc1)NC(=O)[C@H](C(C)C)N1CCCNC1=O [LOPINAVIR] | 18 nM | 12 nM | 35 nM | 9.7 | 340 nM | 260 nM | 7.4 | 180 nM | 28 nM | 15 nM | 0.8 | 10 | 0.7 | 0.8 | Ratio EC50 [17]: 34; Activity [18]: Active; EC50 [19]: 15 nM; EC50 [20]: 15 nM; Ratio EC50 [21]: 1; Activity [22]: Active; EC50 [23]: 6 nM; EC50 [24]: 515 nM
6 | Cc1c(O)cccc1C(=O)N[C@@H](CSc1ccccc1)[C@H](O)CN1C[C@H]2CCCC[C@H]2C[C@H]1C(=O)NC(C)(C)C [NELFINAVIR] | 18 nM | 83 nM | 281 nM | 0.6 | 177 nM | 100 nM | 0.4 | 389 nM | 199 nM | 48 nM | 0.7 | 21.6 | 4.6 | 2.7 | 
7 | CC(C)c1nc(CN(C)C(=O)N[C@H](C(=O)N[C@@H](Cc2ccccc2)C[C@H](O)[C@H](Cc2ccccc2)NC(=O)OCc2cncs2)C(C)C)cs1 [RITONAVIR] | 46 nM | 514 nM | 421 nM | 0.3 | 115 nM | 84 nM | 0.2 | 665 nM | 310 nM | 349 nM | 0.7 | 14.5 | 11.2 | 7.6 | EC50 [25]: 100 nM
8 | CC(C)(C)NC(=O)[C@@H]1C[C@@H]2CCCC[C@@H]2CN1C[C@@H](O)[C@H](Cc1ccccc1)NC(=O)[C@H](CC(N)=O)NC(=O)c1ccc2ccccc2n1 [SAQUINAVIR] | 12 nM | 8 nM | 3.6 nM | 0.1 | 0.2 nM | 0.2 nM | 0.1 | 68 nM | 2.2 nM | 5 nM | 0.6 | 5.7 | 0.7 | 0.4 | 

Source: ChEMBL document CHEMBL1143422, “In vitro selection and characterization of human immunodeficiency virus type 2 with decreased susceptibility to lopinavir” (Antimicrob Agents Chemother, 2007)
